According to ChEMBL document CHEMBL4229342, “Synthesis of novel proxyphylline derivatives with dual Anti-Candida albicans and anticancer activity” (Eur J Med Chem, 2018):

How the values were obtained:
Type in all cases: functional
CCRF-CEM [1] = assay: Antiproliferative activity against human CCRF-CEM cells assessed as cell viability at 25 uM after 72 hrs by MTT assay; settings: read-out: Activity
Procedure, shortened: (§1)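 MTT viability assay in CCRF-CEM and MCF-7 cells after 72 h exposure at 25, 50, 100 and 200 µM. Results are relative to control cells without inhibitor in 0.5% DMSO. Done in triplicate; values are means ± SD of three independent experiments.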

Candida albicans [2] = assay: Growth inhibition of Candida albicans ATCC 90028 at 0.5 ug/ml incubated for 4 hrs at 35 degC by broth microdilution method relative to control; settings: ATCC 90028, 4 h, read-out: GI
Candida albicans [3] = assay: Growth inhibition of Candida albicans ATCC 90028 at 1 ug/ml incubated for 18 hrs at 35 degC by broth microdilution method relative to control; settings: ATCC 90028, 18 h, read-out: GI
Candida albicans [4] = assay: Growth inhibition of Candida albicans ATCC 90028 at 0.5 ug/ml incubated for 18 hrs at 35 degC by broth microdilution method relative to control; settings: ATCC 90028, 18 h, read-out: GI
Candida albicans [5] = assay: Growth inhibition of Candida albicans ATCC 90028 at 0.0625 ug/ml incubated for 4 hrs at 35 degC by broth microdilution method relative to control; settings: ATCC 90028, 4 h, read-out: GI
Candida albicans [6] = assay: Growth inhibition of Candida albicans ATCC 90028 at 8 ug/ml incubated for 48 hrs at 35 degC by broth microdilution method relative to control; settings: ATCC 90028, 48 h, read-out: GI
Candida albicans [7] = assay: Growth inhibition of Candida albicans ATCC 90028 at 0.125 ug/ml incubated for 4 hrs at 35 degC by broth microdilution method relative to control; settings: ATCC 90028, 4 h, read-out: GI
CCRF-CEM [8] = assay: Antiproliferative activity against human CCRF-CEM cells assessed as cell viability at 50 uM after 72 hrs by MTT assay; settings: read-out: Activity; procedure, shortened: as §1
CCRF-CEM [9] = assay: Antiproliferative activity against human CCRF-CEM cells assessed as cell viability at 100 uM after 72 hrs by MTT assay; settings: read-out: Activity; procedure, shortened: as §1
Candida albicans [10] = assay: Growth inhibition of Candida albicans ATCC 90028 at 16 ug/ml incubated for 18 hrs at 35 degC by broth microdilution method relative to control; settings: ATCC 90028, 18 h, read-out: GI
Candida albicans [11] = assay: Growth inhibition of Candida albicans ATCC 90028 at 0.25 ug/ml incubated for 4 hrs at 35 degC by broth microdilution method relative to control; settings: ATCC 90028, 4 h, read-out: GI
Candida albicans [12] = assay: Growth inhibition of Candida albicans ATCC 90028 at 0.25 ug/ml incubated for 18 hrs at 35 degC by broth microdilution method relative to control; settings: ATCC 90028, 18 h, read-out: GI
Candida albicans [13] = assay: Growth inhibition of Candida albicans ATCC 90028 at 2 ug/ml incubated for 18 hrs at 35 degC by broth microdilution method relative to control; settings: ATCC 90028, 18 h, read-out: GI
Candida albicans [14] = assay: Growth inhibition of Candida albicans ATCC 90028 at 2 ug/ml incubated for 4 hrs at 35 degC by broth microdilution method relative to control; settings: ATCC 90028, 4 h, read-out: GI
Candida albicans [15] = assay: Growth inhibition of Candida albicans ATCC 90028 at 0.0625 ug/ml incubated for 18 hrs at 35 degC by broth microdilution method relative to control; settings: ATCC 90028, 18 h, read-out: GI
Candida albicans [16] = assay: Growth inhibition of Candida albicans ATCC 90028 at 0.0313 ug/ml incubated for 18 hrs at 35 degC by broth microdilution method relative to control; settings: ATCC 90028, 18 h, read-out: GI
MCF7 [17] = assay: Antiproliferative activity against human MCF7 cells assessed as cell viability at 200 uM after 72 hrs by MTT assay; settings: MCF7, 72 h, read-out: Activity; procedure, shortened: as §1
Candida albicans [18] = assay: Growth inhibition of Candida albicans ATCC 90028 at 0.0313 ug/ml incubated for 4 hrs at 35 degC by broth microdilution method relative to control; settings: ATCC 90028, 4 h, read-out: GI
Candida albicans [19] = assay: Growth inhibition of Candida albicans ATCC 90028 at 8 ug/ml incubated for 4 hrs at 35 degC by broth microdilution method relative to control; settings: ATCC 90028, 4 h, read-out: GI
Candida albicans [20] = assay: Growth inhibition of Candida albicans ATCC 90028 at 16 ug/ml incubated for 48 hrs at 35 degC by broth microdilution method relative to control; settings: ATCC 90028, 48 h, read-out: GI
MCF7 [21] = assay: Antiproliferative activity against human MCF7 cells assessed as cell viability at 25 uM after 72 hrs by MTT assay; settings: MCF7, 72 h, read-out: Activity; procedure, shortened: as §1
MCF7 [22] = assay: Antiproliferative activity against human MCF7 cells assessed as cell viability at 100 uM after 72 hrs by MTT assay; settings: MCF7, 72 h, read-out: Activity; procedure, shortened: as §1
Candida albicans [23] = assay: Growth inhibition of Candida albicans ATCC 90028 at 1 ug/ml incubated for 4 hrs at 35 degC by broth microdilution method relative to control; settings: ATCC 90028, 4 h, read-out: GI
Candida albicans [24] = assay: Growth inhibition of Candida albicans ATCC 90028 at 0.125 ug/ml incubated for 18 hrs at 35 degC by broth microdilution method relative to control; settings: ATCC 90028, 18 h, read-out: GI
Candida albicans [25] = assay: Growth inhibition of Candida albicans ATCC 90028 at 4 ug/ml incubated for 18 hrs at 35 degC by broth microdilution method relative to control; settings: ATCC 90028, 18 h, read-out: GI
CCRF-CEM [26] = assay: Antiproliferative activity against human CCRF-CEM cells assessed as cell viability at 200 uM after 72 hrs by MTT assay; settings: read-out: Activity; procedure, shortened: as §1
Candida albicans [27] = assay: Growth inhibition of Candida albicans ATCC 90028 at 8 ug/ml incubated for 18 hrs at 35 degC by broth microdilution method relative to control; settings: ATCC 90028, 18 h, read-out: GI
Candida albicans [28] = assay: Fungicidal activity against Candida albicans ATCC 90028 assessed as log reduction in cell viability at 16 ug/ml after 48 hrs at 35 degC
Procedure, shortened: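 MFC assay on C. albicans ATCC 90028 following M27-A3, at the molar equivalent of 16 µg/mL. CFU of treated cells were compared with CFU of the untreated inoculum. Activity is given as lg R = lg CFU/mL control − lg CFU/mL treated, and lg R ≥3 was defined as fungicidal. Values are means of two independent experiments.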

MCF7 [29] = assay: Antiproliferative activity against human MCF7 cells assessed as cell viability at 50 uM after 72 hrs by MTT assay; settings: MCF7, 72 h, read-out: Activity; procedure, shortened: as §1

Structure (SMILES)	viability at 25 µM (CCRF-CEM [1])	inhibition of growth at 0.5 µg/mL (Candida albicans [2])	inhibition of growth at 1 µg/mL (Candida albicans [3])	inhibition of growth at 0.5 µg/mL (Candida albicans [4])	inhibition of growth at 0.0625 µg/mL (Candida albicans [5])	inhibition of growth at 8 µg/mL (Candida albicans [6])	inhibition of growth at 0.125 µg/mL (Candida albicans [7])	viability at 50 µM (CCRF-CEM [8])	viability at 100 µM (CCRF-CEM [9])	inhibition of growth at 16 µg/mL (Candida albicans [10])	inhibition of growth at 0.25 µg/mL (Candida albicans [11])	inhibition of growth at 0.25 µg/mL (Candida albicans [12])	inhibition of growth at 2 µg/mL (Candida albicans [13])	inhibition of growth at 2 µg/mL (Candida albicans [14])	inhibition of growth at 0.0625 µg/mL (Candida albicans [15])	inhibition of growth at 0.0313 µg/mL (Candida albicans [16])	viability at 200 µM (MCF7 [17])	inhibition of growth at 0.0313 µg/mL (Candida albicans [18])	inhibition of growth at 8 µg/mL (Candida albicans [19])	inhibition of growth at 16 µg/mL (Candida albicans [20])	also measured
CC(Cn1cnc2c1c(=O)n(C)c(=O)n2C)OCc1cn(-c2cccc3ccccc23)nn1 (centres undefined)	90%	99.3%	99.7%	99.7%	99.8%	99.6%	99.7%	67.7%	34.2%	99.6%	99.5%	99.8%	99.8%	99.2%	100%	99.9%	77%	99.1%	99.6%	99.1%	viability at 25 µM (MCF7 [21]): 93.5%; viability at 100 µM (MCF7 [22]): 93.3%; inhibition of growth at 1 µg/mL (Candida albicans [23]): 99.5%; inhibition of growth at 0.125 µg/mL (Candida albicans [24]): 100%; inhibition of growth at 4 µg/mL (Candida albicans [25]): 99.8%; viability at 200 µM (CCRF-CEM [26]): 4.1%; inhibition of growth at 8 µg/mL (Candida albicans [27]): 99.9%; log(activity) (Candida albicans [28]): 0.5; viability at 50 µM (MCF7 [29]): 91.9%
CC(Cn1cnc2c1c(=O)n(C)c(=O)n2C)OC(=O)Nc1ccccc1 (centres undefined)	78.9%	99.2%	99.9%	100%	99.3%	99.2%	99.3%	73.1%	53.5%	100%	99.2%	100%	100%	99.4%	100%	100%	81%	99.4%	99.2%	99.1%	viability at 25 µM (MCF7 [21]): 91.9%; viability at 100 µM (MCF7 [22]): 84.7%; inhibition of growth at 1 µg/mL (Candida albicans [23]): 99.3%; inhibition of growth at 0.125 µg/mL (Candida albicans [24]): 100%; inhibition of growth at 4 µg/mL (Candida albicans [25]): 99.7%; viability at 200 µM (CCRF-CEM [26]): 38.5%; inhibition of growth at 8 µg/mL (Candida albicans [27]): 99.9%; log(activity) (Candida albicans [28]): 0.6; viability at 50 µM (MCF7 [29]): 83.6%
CC(Cn1cnc2c1c(=O)n(C)c(=O)n2C)OC(=O)CC(=O)c1ccccc1 (centres undefined)	85.1%	99%	99.3%	99.1%	99.1%	99%	99%	88.1%	65.6%	99.7%	99%	99.1%	99.3%	99.1%	99.2%	99.2%	81.8%	99.1%	99.1%	99%	viability at 25 µM (MCF7 [21]): 91.3%; viability at 100 µM (MCF7 [22]): 79.3%; inhibition of growth at 1 µg/mL (Candida albicans [23]): 99.1%; inhibition of growth at 0.125 µg/mL (Candida albicans [24]): 99.2%; inhibition of growth at 4 µg/mL (Candida albicans [25]): 99.2%; viability at 200 µM (CCRF-CEM [26]): 38.5%; inhibition of growth at 8 µg/mL (Candida albicans [27]): 99.8%; log(activity) (Candida albicans [28]): 0.7; viability at 50 µM (MCF7 [29]): 79.8%
CC(Cn1cnc2c1c(=O)n(C)c(=O)n2C)OC(=O)C(c1ccccc1)c1ccccc1 (centres undefined)	84.8%	99.1%	99.6%	99.6%	99.3%	99.1%	99.8%	33.1%	30.5%	99.9%	99.1%	99.3%	99.8%	99.2%	100%	100%	43.5%	99.9%	99.2%	99.1%	viability at 25 µM (MCF7 [21]): 89.5%; viability at 100 µM (MCF7 [22]): 67.3%; inhibition of growth at 1 µg/mL (Candida albicans [23]): 99.4%; inhibition of growth at 0.125 µg/mL (Candida albicans [24]): 100%; inhibition of growth at 4 µg/mL (Candida albicans [25]): 100%; viability at 200 µM (CCRF-CEM [26]): 2.5%; inhibition of growth at 8 µg/mL (Candida albicans [27]): 99.9%; log(activity) (Candida albicans [28]): 0.1; viability at 50 µM (MCF7 [29]): 75.2%
CC(Cn1cnc2c1c(=O)n(C)c(=O)n2C)OC(=O)Sc1ccccc1 (centres undefined)	53.9%	99.4%	99.9%	99.9%	99.1%	99.2%	99.1%	37.1%	14.5%	99.8%	99.5%	100%	100%	99.3%	99.7%	99.8%	43.1%	99.3%	99.5%	99.5%	viability at 25 µM (MCF7 [21]): 86.8%; viability at 100 µM (MCF7 [22]): 69.9%; inhibition of growth at 1 µg/mL (Candida albicans [23]): 99.5%; inhibition of growth at 0.125 µg/mL (Candida albicans [24]): 99.5%; inhibition of growth at 4 µg/mL (Candida albicans [25]): 99.8%; viability at 200 µM (CCRF-CEM [26]): 0.5%; inhibition of growth at 8 µg/mL (Candida albicans [27]): 100%; log(activity) (Candida albicans [28]): 0.1; viability at 50 µM (MCF7 [29]): 81.9%
COC(C(=O)OC(C)Cn1cnc2c1c(=O)n(C)c(=O)n2C)c1cccc2ccccc12 (centres undefined)	96.6%	99.1%	100%	100%	100%	99.6%	100%	87.9%	51.4%	99.8%	98.9%	99.9%	99.9%	99.3%	100%	100%	76.9%	99.5%	99%	99.4%	viability at 25 µM (MCF7 [21]): 92.6%; viability at 100 µM (MCF7 [22]): 83.3%; inhibition of growth at 1 µg/mL (Candida albicans [23]): 99.3%; inhibition of growth at 0.125 µg/mL (Candida albicans [24]): 100%; inhibition of growth at 4 µg/mL (Candida albicans [25]): 99.5%; viability at 200 µM (CCRF-CEM [26]): 34.6%; inhibition of growth at 8 µg/mL (Candida albicans [27]): 100%; log(activity) (Candida albicans [28]): 0.5; viability at 50 µM (MCF7 [29]): 87.7%
